The list is not random: actives were taken first. Their share in the collection is about 3.1%.
MEKK2 mut-MEK5 – MEK5 binding signal on mutant MEKK2 PB1, primary screen, biochemical, multiplex bead flow cytometry, Alexa488-MEK5; Alexa488-MEK5 binding to MEKK2 mutant; percent response, % at 10 µM; 290,000 tested, 0.35% active; AID 1530, 2009; in the data active means percent response above about 24%, passing the limit was not always enough
PREPL inh – PREPL enzyme inhibitors, primary screen, biochemical, fluorescence polarization | recombinant PREPL, fluorescence polarization activity-based probe | inhibition, % at 5.96 µM | 320,000 tested, 0.68% active; in the data active means inhibition above about 43%;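 further: 0% = enzyme with DMSO and 100% = wells lacking enzyme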
MEKK2wt PB1 HTS – modulators of MEK5 binding to wildtype MEKK2, primary screen, biochemical, multiplex bead flow cytometry, Alexa488-MEK5 | Alexa488-MEK5 binding to MEKK2 WT; actives lie on both sides | binding response (% of control), % at 10 µM | 290,000 tested, 1.1% active | AID 1531, 2009; in the data active means binding response below about 67% or above about 130%
Apaf1 inhib – inhibitors of human Apaf-1 apoptosome, primary screen, biochemical, DEVD-Rh110 fluorescence, uHTS | Apoptotic protease-activating factor 1 (Homo sapiens), O14727 | reconstituted apoptosome caspase-3 activity | inhibition, % at 20 µM | 330,000 tested, 0.71% active; active means inhibition of at least 40% at 20 µM;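 further: plate controls were DMSO wells for no effect and DEVD-CHO caspase inhibitor wells for full effect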
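System: reconstituted apoptosome with Apaf-1, cytochrome c, caspase-9, procaspase-3, dATP; Signal: Rh110 fluorescence intensity; Schedule: 30 min compound preincubation, 50 min activation, room temperature; Reagent: cytochrome c trigger plus (Z-DEVD)2-Rh110 caspase-3 substrate.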
UBC13 inh – UBC13 polyubiquitin chain formation inhibitors, primary screen, biochemical, TR-FRET, uHTS; inhibition, % at 20 µM; 330,000 tested, 0.47% active; AID 485273, 2010; in the data active means inhibition above about 45%, passing the limit was not always enough
MEKK3 PB1 HTS – modulators of MEKK3-MEK5 PB1 binding, primary screen, biochemical, wildtype MEKK3, multiplex bead flow cytometry, Alexa488-MEK5; 290,000 tested, 1.4% active; Mitogen-activated protein kinase kinase kinase 3 (Homo sapiens), Q99759; binding response (% of control), % at 10 µM; bead-based flow cytometry, Alexa488-MEK5 binding to MEKK3; actives lie on both sides; 0 = blocked by unlabeled MEK5, 100 = vehicle; AID 1529, 2009;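 active means binding response more than 3 SD above or below the average of its plate-row segment, actives on both sides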;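 further: Alexa488 bead fluorescence after subtracting the streptavidin-only scavenger bead signal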
Target sequence (Q99759 whole entry, looked up): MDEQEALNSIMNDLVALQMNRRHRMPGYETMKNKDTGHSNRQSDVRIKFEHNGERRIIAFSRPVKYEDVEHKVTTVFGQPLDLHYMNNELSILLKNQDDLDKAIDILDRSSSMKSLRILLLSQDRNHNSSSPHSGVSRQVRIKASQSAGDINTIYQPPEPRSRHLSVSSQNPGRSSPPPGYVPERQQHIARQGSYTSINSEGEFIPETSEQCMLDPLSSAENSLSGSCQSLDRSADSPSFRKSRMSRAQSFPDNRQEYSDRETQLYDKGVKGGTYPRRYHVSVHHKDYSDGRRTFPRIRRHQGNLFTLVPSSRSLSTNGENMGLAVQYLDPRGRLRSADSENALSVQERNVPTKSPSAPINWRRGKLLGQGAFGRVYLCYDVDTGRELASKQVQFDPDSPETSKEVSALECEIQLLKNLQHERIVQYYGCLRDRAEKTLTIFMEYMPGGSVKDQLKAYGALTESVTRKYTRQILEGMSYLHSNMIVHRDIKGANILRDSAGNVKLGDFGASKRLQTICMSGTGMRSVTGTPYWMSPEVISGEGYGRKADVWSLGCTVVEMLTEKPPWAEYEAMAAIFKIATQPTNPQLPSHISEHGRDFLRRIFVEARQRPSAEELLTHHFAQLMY
Apaf-1 inh conf – Apaf-1 inhibitors, single-dose retest, confirmation, biochemical, fluorescence, DEVD-Rh110, 20 µM | shares compounds with Apaf1 inhib | reconstituted apoptosome, caspase-3 DEVD-Rh110 fluorescence | 1,800 tested, 25% active | inhibition, % at 20 µM;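 active means mean inhibition of at least 40% at 20 µM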;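 further: plate controls were DMSO wells for no effect and DEVD-CHO caspase inhibitor control wells for full effect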
Rh110 quench – Rh110 fluorescence interference by putative Apaf-1 inhibitors, confirmation, artefact control for Apaf-1 inhibitor project, biochemical, 20 µM. shares compounds with Apaf1 inhib. quenched caspase reaction. activation (fluorescence interference), % at 20 µM. 1,800 tested, under 10 active. AID 504615, 2011;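 active means signal rise of 40% or more at 20 µM, treated as a fluorescence artifact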
Fluor interf inh – fluorescence interference of Apaf-1 inhibitor hits, dose response, artefact control for Apaf-1 inhibitor project; shares compounds with Apaf1 inhib; fluorescence interference counterscreen, Apaf-1 assay format; IC50, µM; 460 tested, under 10 active; call rule not given here
An asterisk follows results filed as active; nt = no result given; [ ] = another dose, or the depositor's remark.

SMILES	MEKK2 mut-MEK5	PREPL inh	MEKK2wt PB1 HTS	Apaf1 inhib	UBC13 inh	MEKK3 PB1 HTS	Apaf-1 inh conf	Rh110 quench	others
CCCCOc1cc(NCc2ccccc2)c2ncn(C(C)C)c2c1	nt	29	nt	61*	26	nt	47*	14	Fluor interf inh=>100
Cc1ccc2[nH]c(=O)c(CN(CC3CCCO3)C(=S)Nc3ccccc3)cc2c1 (centres undefined)	-4	-3	89	17	2	87	nt	nt
COc1cc(OC)c2c(-c3ccccc3)cc(=O)oc2c1C(CCN1CCOCC1)c1ccc2c(c1)OCO2 (centres undefined)	nt	nt	nt	42*	nt	nt	9	-2
Cc1nc2cc(C(=O)O)ccc2n1C1CCCCC1	3	3	94	0	-9	88	nt	nt
NNC(=O)c1nn(-c2ccc(Cl)cc2)ccc1=O	-5	-23	93	-6	-4	102	nt	nt
CC(C)OC(=O)C1Cc2ccccc2CN1S(=O)(=O)c1cccs1 (centres undefined)	-1	-7	99	27	-10	101	nt	nt
O=C(NCC(c1ccco1)N1CCCC1)c1cccc(S(=O)(=O)Nc2ccc(Br)cc2)c1 (centres undefined)	11	0	127	59*	37	100	42*	10	Fluor interf inh=>100
Cc1cccc(NC(=O)CSc2nnnn2-c2ccc3c(c2)OCCO3)n1	-10	2	103	5	9	104	nt	nt
CCc1ccc2nc(NC(=O)CSCc3c(C)noc3C)sc2c1	3	6	103	46*	-6	113	29	5
CCc1ccc(NC2=CC(=O)C(=O)c3ccccc32)cc1	nt	nt	nt	92*	-182	nt	86*	6	Fluor interf inh=>100
Cc1cc(NC(=O)CCC(=O)N(CC(=O)NC2CCCC2)c2ccc(Cl)c(Cl)c2)no1	-4	3	101	2	7	102	nt	nt
CN(Cc1ccccc1F)C(=O)c1sccc1-c1ccccc1	16	-12	100	21	6	103	nt	nt
OC(CNC1CCCc2ccccc21)COc1ccc2ccccc2c1 (centres undefined)	2	-6	115	47*	24	103	15	14
O=C1N/C(=C\c2ccc(O)cc2)C(=O)c2ccccc21	3	11	96	97*	-48	99	74*	0	Fluor interf inh=>100
C=CCSc1nc2c(C(=O)OCC)nnn2c2ccccc12	4	nt	99	nt	nt	103	nt	nt
CN(C(=O)CSc1nnc(-c2ccco2)n1Cc1ccccc1)C1CCS(=O)(=O)C1 (centres undefined)	nt	4	nt	4	-10	nt	nt	nt
O=c1[nH]nc(CNc2ccc(C(F)(F)F)cc2)c2ccccc12	0	7	103	0	4	109	nt	nt
O=C(Nc1ccc2c(c1)OCCO2)c1ccccc1F	4	-12	103	-10	7	105	nt	nt
COc1ccc(-n2c(N)c(C(=O)NCC3CCCO3)c3nc4ccccc4nc32)c(OC)c1 (centres undefined)	-11	15	91	66*	-28	89	27	12
Cc1cc(C)nc(NCCCc2ccccc2)n1	2	-2	98	-10	4	102	nt	nt
O=C(COC(=O)/C=C/c1ccccc1)NNC(=O)c1ccc([N+](=O)[O-])cc1	nt	8	nt	2	1	nt	nt	nt
O=C(NC1=C(NC2CCS(=O)(=O)C2)C(=O)c2ccccc2C1=O)c1ccccc1 (centres undefined)	-7	11	96	88*	-91	93	92*	7	Fluor interf inh=>100
COC(=O)c1ccc(C(=O)Nc2ccc(N)cc2N)cc1	-1	17	93	48*	-16	89	13	1
O=C1CCCCCCC1Sc1ccccc1[N+](=O)[O-] (centres undefined)	5	-3	102	6	5	101	nt	nt
CN1C(=O)c2cccc3c(S(=O)(=O)NCc4ccco4)ccc1c23	2	1	108	55*	-13	106	16	3
SMILES	MEKK2 mut-MEK5	PREPL inh	MEKK2wt PB1 HTS	Apaf1 inhib	UBC13 inh	MEKK3 PB1 HTS	Apaf-1 inh conf	Rh110 quench	others
CCN1CCN(Cc2ccc(NC(=O)c3cc(NC(=O)C4=NN(c5ccccc5)C(=O)C4)cc(OC)c3)cc2C(F)(F)F)CC1	5	-7	96	51*	0	93	21	12
COc1cc(/C=C2/C(=O)N(c3cccc(Br)c3)N=C2C)cc(OC)c1O	-1	0	98	82*	-90	101	18	-1
CCc1cc[n+](C2=C([O-])c3ccccc3C(=O)/C2=N\S(=O)(=O)c2cccs2)cc1	-2	38	92	68*	-105	93	64*	2	Fluor interf inh=>100
O=C(NCC1CCCO1)C1CC(=O)N(c2cccc(Cl)c2)C1 (centres undefined)	-10	-4	90	4	-3	91	nt	nt
O=C(Nc1ccc(OC(F)F)c(Cl)c1)[C@@H]1CCCN1C(=O)c1cccs1	16	-2	116	92*	-1	99	11	6
O=C1C=C(N2CCOCC2)c2ccccc2C1=O	0	16	101	98*	-195	99	100*	-3	Fluor interf inh=>100
C=C(C)CNC(=S)Nc1cccc2cnccc12	16	17	106	-4	-13	102	nt	nt
CN1c2cccc3cccc(c23)N(C)C1(C)C	nt	14	nt	46*	-17	nt	13	-4
